According to ChEMBL document CHEMBL4513216, “Probing the Open Global Health Chemical Diversity Library for Multistage-Active Starting Points for Next-Generation Antimalarials” (ACS Infect Dis, 2020):

assay: Toxicity liver stage against HepG2, at 10uM; type: cell-based; parameters: test concentration 10 uM, cell line HepG2-A16-CD81EGFP; settings: human, HepG2-A16-CD81EGFP cells; read-out: INHIBITION
In short: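 Uninfected HepG2-A16-CD81EGFP cells, 3 × 10^3 per well, 1536-well, plated on prespotted compound at 10 μM final, parasite-free screening media added to match infected plates; puromycin 10 μM positive, DMSO 0.5% negative; run in parallel with 48 h PbLuc assay at 37 °C, 5% CO2; viability by CellTiter-Glo luminescence, normalized to controls.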

Row | Compound | cytotoxicity at 10 µM [%]
1 | COc1ccccc1C(=O)N(C)C1CCN(c2ccccn2)CC1 | -15.4
2 | CNC(=O)C1CCN(c2ncc3c(n2)CCN3c2ccccc2)C1 (stereo unspecified) | -10.1
3 | CC(C)c1nc(C2CCCN2CC(=O)N2CCNC2=O)no1 (stereo unspecified) | -8.96
4 | O=S(=O)(Cc1c(F)cccc1Cl)Cc1nnnn1C1CC1 | -5.19
5 | Cn1ncnc1CNc1ccc2c(c1)N(C(=O)OC(C)(C)C)CCC2 | 6.37
6 | CN(Cc1cnn(C)c1)C(=O)CN1CCCC(Cn2cncn2)C1 (stereo unspecified) | -0.808
7 | CCS(=O)(=O)NC1CCc2c(ccc(=O)n2CC2CC2)C1 (stereo unspecified) | -67.2
8 | Cc1noc(C)c1CNC(=O)C1(NS(C)(=O)=O)CCCCC1 | 6.55
9 | O=C1CN(C(=O)CC2C(=O)NCCN2CC2CCCCC2)CCN1 (stereo unspecified) | -7.41
10 | Cc1ccc(CN2CCCC3(CCCC(=O)N3C)C2)s1 (stereo unspecified) | -110
11 | O=C(c1cccnc1)N1CCC(Oc2cccc(C(F)(F)F)c2)CC1 | 7.19
12 | CCCN1CCN(C(=O)c2cccnc2)CC1 | -48.5
13 | CCc1csc(C2CCCN(C(=O)c3ccccn3)C2)n1 (stereo unspecified) | 1.36
14 | Cc1nc(CN2C[C@@H]3CN(C(=O)c4cccn4C)C[C@@H]3C2=O)cs1 | 1.88
15 | CCN(CC)C(=O)CSc1nc2cc(C)nc-2c(O)n1Cc1ccco1 | 3.49
16 | O=c1c2c[nH]c(N3CCCCC3)nc-2cn1-c1ccc2c(c1)OCO2 | 15
17 | CCN1C[C@@H]2CN(c3cc(OC)ncn3)CCC[C@]2(C(=O)O)C1 | -2.58
18 | CN(Cc1ccco1)C(=O)CN1CCOC(Cn2cncn2)C1 (stereo unspecified) | -7.36
19 | CCN(Cc1cccc(C(=O)Nc2cn(C)nn2)c1)[C@H]1COC[C@@H]1O | -2.77
20 | Fc1cnc(N2CCO[C@H]3CN(CC4CCCC4)C[C@H]32)nc1 | -9.39
21 | C[S+]([O-])CCNC(=O)Nc1cc(F)ccc1-n1cccn1 (stereo unspecified) | -20.9

Row | Compound | cytotoxicity at 10 µM [%]
22 | O=C(NC1CC1)c1cnc(-c2noc3cc(N4CCCCC4)ccc23)s1 | 46
23 | CC(=O)N1CCc2c(nc(-c3ccncc3)nc2N(C)CC(O)CO)C1 (stereo unspecified) | -13.1
24 | CN(C)CCOCc1cncc2c1CCN(C(=O)c1cscn1)C2 | -102
25 | CC(C)COCc1cncc2c1CCN(Cc1cnn(C)c1)C2 | -7.96
26 | c1cnnc(N2CCCC(NCc3cccc4c3OCO4)C2)c1 (stereo unspecified) | 2.97
27 | O=C(CCOc1ccccc1F)N1CCC(O)CC1 | -14
28 | Cc1ccccc1CS(=O)(=O)CC(=O)N(C)Cc1ccccc1 | 2.84
29 | CSc1nccc(N2C[C@@H](CN3CCCCC3)[C@@H](CO)C2)n1 | -3.59
30 | C=C(C)CN(CC)C(=O)CN(C)C1CCc2ccccc21 (stereo unspecified) | -11.6
31 | CC(C)n1cc(CN2CCCN(C(=O)c3ccnn3C)CC2)cn1 | 2.79
32 | COCCN(C)C[C@@H]1CN(C(=O)c2ccc(C)cc2)C[C@@H]1CO | -9.21
33 | COCc1nc(C(=O)N2CCCC(n3nc(C)nc3C)C2)cs1 (stereo unspecified) | -24.1
34 | COCCCNC(=O)c1cc(C(C)C)nc(N2CCCC2)n1 | 6.5
35 | Cc1nnc2n1CCN(C(=O)c1cc(C)n(-c3ccccn3)c1C)C2 | 0.765
36 | CS(=O)(=O)N1CCc2ncc(CNC(=O)C3CCC3)n2CC1 | 10.9
37 | CCn1ccnc1CN1CCCN(C(=O)Cc2ccc(C)cc2)CC1 | -7.29
38 | OCCN1CCC2(CCc3cc(-c4ccoc4)ccc32)CC1 | -0.582
39 | CCc1cc(NC2CCN(Cc3ccccc3F)CC2)n2nccc2n1 | -6
40 | CS(=O)(=O)NCc1cc(=O)n2c(n1)CN(CC1CC1)CCC2 | -104
41 | O=c1c2cn[nH]c2nc(SCCN2CCOCC2)n1-c1ccccc1 | 0.219
42 | OCc1ccc(CNc2ccccc2CN2CCC(O)CC2)o1 | 1.85

Row | Compound | cytotoxicity at 10 µM [%]
43 | Cc1ccc(OCC(O)CN2CCc3c(ncn3C3CC3)C2)cc1 (stereo unspecified) | 0.2
44 | O=C(CN1CCN(C(=O)Cc2ccc3c(c2)OCCO3)CC1)NC1CC1 | -2.35
45 | CC(=O)Cn1ncc(N2CCOCC2)cc1=O | 7.26
46 | Cc1nccn1[C@@H]1CC[C@@H](NC(=O)CCCn2cncn2)[C@H]1O | 6.17
47 | Cn1cnc(S(=O)(=O)N2CC3(CCN(Cc4ccncc4)C3)C2)c1 | -113
48 | CSc1ccc(NC(=O)NCc2nncn2C2CC2)cc1F | 0
49 | Cc1ccc(C(=O)N(CCC#N)Cc2ccccn2)cc1C | 0.665
50 | Cn1cc(CN2CCC3(CC2)CCN(C(=O)c2cscn2)C3)cn1 | -2.45
51 | Cc1noc([C@@H]2C[C@H](NC(=O)NC(C)C)CN2C)n1 | -10.1
52 | O=C(N1CC(c2cccnc2)C1)C1(c2ccc(F)cc2)CCOCC1 | -14.5
53 | Cc1nnc(N2C[C@H](C(=O)NCC3CC3)[C@@H]3CCO[C@@H]3C2)s1 | 17.1
54 | CC1CN(C(=O)NCc2cccc(C#N)c2)CCN1CC(F)(F)F (stereo unspecified) | -6.68
55 | O=C(O)c1cc(-c2cccs2)nc2c(Cl)cnn12 | -8.33
56 | COc1cn(CC(=O)N2CCN(c3ccc(F)cc3)CC2)c(C)cc1=O | 2.29
57 | CNC(=O)N1C[C@H]2CC[C@@]3(N=C(c4ccccc4)NC3=O)[C@H]2C1 | -9.84
58 | CC(CN1CCOCC1)NC(=O)NCc1ccc(Cl)s1 (stereo unspecified) | 1.23
59 | O=C(Nc1cnc(N2CCOCC2)nc1)c1ccc(C(F)(F)F)cc1 | 9.94
60 | CCc1ccc(CNC(=O)N2CCN(Cc3cc(C)no3)CC2)s1 | 1.45
61 | Cc1n[nH]c(C2CN(C(=O)c3ccon3)CCO2)n1 (stereo unspecified) | -8.27
62 | Cn1ncnc1NCc1ccc(Cl)cc1 | -4.43
63 | CC(C)C(=O)NC1CCN(Cc2cccc3c2OCCO3)CC1 | -0.818

Row | Compound | cytotoxicity at 10 µM [%]
64 | Cc1nc(N2CC[C@@H](NC(=O)c3cnccn3)[C@H](O)C2)c2ccsc2n1 | 38.6
65 | COc1ccc(C(=O)C2CCCN(Cc3cccc(F)c3)C2)c(OC)c1 (stereo unspecified) | 6.4
66 | CC(C)NC(=O)C1CCN(c2snc3ccccc23)CC1 | -8.18
67 | O=C(c1cnn[nH]1)N(Cc1ccncc1)CC1CCCO1 (stereo unspecified) | 2.86
68 | O=C(Cn1c(=O)oc2ccccc21)N1Cc2cnn(CCO)c2C1 | 0.154
69 | Cc1nccc(CNC(=O)N2CCN(Cc3ccccc3)C[C@H]2C)n1 | -128
70 | CCOCC1CC2(CCN(C(=O)c3ccccn3)CC2)CO1 (stereo unspecified) | -3.76
71 | CN(CCO)C[C@@H]1CN(Cc2ccccc2-c2ccccc2)C[C@@H]1CO | -14
72 | Cc1nn(C)c(N2CCOCC2)c1CNC(C)c1cccnc1 (stereo unspecified) | -13.6
73 | Cc1cccc(CN2C[C@@H](CN3CCCN(C)CC3)C[C@H](CO)C2)n1 | 2.04
74 | Cn1cnc2c1CCN(Cc1nc(COc3ccc(F)cc3)no1)C2 | -7.22
75 | O=C(c1cn(-c2ccccc2C(F)(F)F)nn1)N1CCSCC1 | -0.111
76 | O=C(Nc1ccccc1C(=O)NCCCN1CCOCC1)c1ccco1 | 8.17
77 | CCn1cc(S(=O)(=O)N2CCC(C3CCCCN(C)C3=O)CC2)c(C)n1 (stereo unspecified) | 6.58
78 | O=C(C1=CCCC1)N1C[C@H](OCc2cccnc2)[C@H]2OCCC[C@H]21 | 7.86
79 | Cc1nn(C)c(N2CCOCC2)c1CNC1CCN(C(C)(C)C)CC1 | -3.66
80 | Cc1ccccc1OCCC(=O)OC(C)C(=O)Nc1sccc1C(N)=O (stereo unspecified) | 19.4
81 | Cc1cnn(C2CN(Cc3noc(C)n3)C2)c1 | 40.3
